Here are results for twelve molecules from ChEMBL document CHEMBL3822360, “Synthesis of new thiazolo-celecoxib analogues as dual cyclooxygenase-2/15-lipoxygenase inhibitors: Determination of regio-specific different pyrazole cyclization by 2D NMR” (Eur J Med Chem, 2016).

Each structure is given as a SMILES string.

Data set [1] relates to Rattus norvegicus. The experiment in a line: Ulcerogenicity in Wistar albino rat assessed as damage in gastric mucosa at 30.9 umol/kg, po qd for 3 days measured 1 hr post last dose. Type of data set: toxicity, organism-based. As to conditions: in vivo. Summed up:
(§1)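 Rats were fasted 18 h, then dosed orally once daily for 3 consecutive days. Compounds were given in DMSO; controls received 10% aqueous DMSO (v/v). Ulcer index is the sum of % ulcer incidence/10, mean number of ulcers per stomach and mean ulcer severity. Values are mean ± SEM.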

Data set [2] deals with Rattus norvegicus. The experiment in a line: Anti-inflammatory activity against Wistar albino rat model of carrageenan-induced paw edema assessed as reduction in paw thickness at 15 mg/kg, po measured after 2 hrs relative to control. The data set is classed as functional. Summed up:
(§2)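 Adult male Wistar albino rats (100–150 g) were housed under a 12 h light cycle at 27 ± 2 °C with food and water. Paw edema was induced with carrageenan after oral dosing. […] Values are mean ± SEM, n = 5.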

Data set [3] has as its system Rattus norvegicus. The experiment in a line: Anti-inflammatory activity in Wistar albino rat assessed as inhibition of carrageenan-induced paw edema 15 mg/kg, po measured after 4 hrs relative to control. Type of data set: functional. The gist of the method:
as §2
A general note: In the carrageenan paw model, swelling and tenderness develop within hours.

Data set [4] can be described thus: Inhibition of soybean 15-LOX using arachidonic acid as substrate by enzyme immunoassay. The arrangement: species or system Glycine max. The gist of the method:
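Soybean 15-LOX inhibition was measured with an EIA kit following the manufacturer's instructions, in 0.1 M Tris-HCl buffer, pH 7.4. Compounds were dissolved in minimal DMSO and diluted to final concentrations of 0.001–10 μM, including 1, 5 and 10 μM. IC50 (μM) is the mean of two determinations.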

Data set [5] deals with Rattus norvegicus. The experiment in a line: Anti-inflammatory activity in Wistar albino rat assessed as inhibition of carrageenan-induced paw edema at 50 mg/kg, po measured after 4 hrs relative to control. The data set is classed as functional. The gist of the method:
as §2

For data set [6], the system named is Rattus norvegicus. The experiment in a line: Anti-inflammatory activity in Wistar albino rat assessed as inhibition of carrageenan-induced paw edema at 50 mg/kg, po measured after 2 hrs relative to control. Type of data set: functional. The gist of the method: as §2
In data set [7] the test system is Rattus norvegicus. The data set can be described thus: Ulcerogenicity in Wistar albino rat assessed as damage in gastric mucosa at 50 mg/kg, po qd for 3 days measured 1 hr post last dose. Type of data set: toxicity, organism-based. As to conditions: in vivo. Summed up: as §1
The target in data set [8] is T1, Prostaglandin G/H synthase 1 (Ovis aries, UniProt P05979).
T1 sequence (P05979 whole entry): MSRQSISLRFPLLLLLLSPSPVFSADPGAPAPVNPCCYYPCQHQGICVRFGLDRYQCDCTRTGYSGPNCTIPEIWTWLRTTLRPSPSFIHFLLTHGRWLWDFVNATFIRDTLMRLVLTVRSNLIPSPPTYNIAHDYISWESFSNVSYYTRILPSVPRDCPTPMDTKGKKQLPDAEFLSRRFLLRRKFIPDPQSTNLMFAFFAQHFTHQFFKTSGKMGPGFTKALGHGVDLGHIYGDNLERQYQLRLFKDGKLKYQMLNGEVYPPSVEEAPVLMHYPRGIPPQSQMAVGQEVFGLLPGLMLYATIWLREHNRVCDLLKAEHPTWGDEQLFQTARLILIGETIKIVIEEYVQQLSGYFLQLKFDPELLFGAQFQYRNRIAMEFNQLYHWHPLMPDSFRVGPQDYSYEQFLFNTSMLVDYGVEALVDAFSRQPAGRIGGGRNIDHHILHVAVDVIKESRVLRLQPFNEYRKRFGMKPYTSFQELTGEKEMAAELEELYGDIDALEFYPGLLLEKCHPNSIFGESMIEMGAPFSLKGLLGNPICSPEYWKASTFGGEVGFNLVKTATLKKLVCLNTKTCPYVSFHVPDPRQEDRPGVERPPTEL
The experiment in a line: Inhibition of ovine COX-1 assessed as reduction in PGF2-alpha formation using arachidonic acid as substrate by enzyme immunoassay.

A word on the inhibition in vivo: it is the percentage by which the read-out fell short of the control. In the case of `Cc1ccc(-c2cc(C(F)(F)F)nn2-c2ccc(S(N)(=O)=O)cc2)cc1` [CELECOXIB], in the data set on Rattus norvegicus [1], the UI came out at 2.9. Moreover, the inhibition in vivo at 15 mg/kg in the data set on Rattus norvegicus [2] turned out to be 59.7%. Besides, in the data set with Rattus norvegicus [3], the “inhibition (INH)” value was found to be 65.63%.
The term IC50 denotes the concentration needed to halve the response being measured. For the molecule `Cc1nc(-c2ccccc2)sc1-c1ccnn1-c1ccc(S(N)(=O)=O)cc1`, the IC50 in data set [4] amounted to 8.68 µM; in data set [8], 9.8 µM. Also, the inhibition in vivo at 50 mg/kg in the data set on Rattus norvegicus [5] was 54.7%; with Rattus norvegicus [6], 54.8%. The UI in the data set on Rattus norvegicus [7] came out at 2.48.
`C/C(=N\Nc1ccc(S(C)(=O)=O)cc1)c1sc(-c2ccccc2)nc1C`: the IC50 turned out to be 6.35 µM in data set [4] and 5.4 µM in data set [8]. Moreover, the inhibition in vivo at 50 mg/kg with Rattus norvegicus [5] turned out to be 28.1%; with Rattus norvegicus [6], 27.4%. Moreover, the UI in the data set with Rattus norvegicus [7] turned out to be 3.87.
On to `COc1ccc([C@@H]2CC(c3sc(-c4ccccc4)nc3C)=NN2c2ccc(S(C)(=O)=O)cc2)cc1`, for which the IC50 in data set [4] was found to be 4.71 µM; in data set [8], 5.8 µM. In addition, the inhibition in vivo at 50 mg/kg in the data set on Rattus norvegicus [5] amounted to 28.1%; with Rattus norvegicus [6], 27.5%. In addition, in the data set with Rattus norvegicus [7], the UI turned out to be 3.83.
`Cc1nc(-c2ccccc2)sc1-c1cc(C(F)(F)F)nn1-c1ccc(S(C)(=O)=O)cc1`: the half-maximal inhibitory concentration (IC50) was 3.98 µM in data set [4] and 4.8 µM in data set [8]. For the same molecule, the figures for the inhibition in vivo at 50 mg/kg in the data set with Rattus norvegicus [5] and in the data set with Rattus norvegicus [6] were 51.6% and 53.2%, respectively. The UI in the data set on Rattus norvegicus [7] is recorded as 2.78.
For the molecule `COc1ccc([C@@H]2CC(c3sc(-c4ccccc4)nc3C)=NN2c2ccc(S(N)(=O)=O)cc2)cc1`, the results for the IC50 in data set [4] and in data set [8] were 5.9 µM and 6.8 µM, respectively. Moreover, the inhibition in vivo at 50 mg/kg with Rattus norvegicus [5] came out at 42.2%; with Rattus norvegicus [6], 37.1%. Besides, the UI in the data set on Rattus norvegicus [7] is 3.79.
In the case of `Cc1nc(-c2ccccc2)sc1-c1ccnn1-c1ccc(S(C)(=O)=O)cc1`, the results for the IC50 in data set [4] and in data set [8] were 7.49 µM and 10.3 µM, respectively. The results for the inhibition in vivo at 50 mg/kg with Rattus norvegicus [5] and in the data set with Rattus norvegicus [6] were 48.4% and 46.8%, respectively. Moreover, the UI in the data set on Rattus norvegicus [7] was determined as 4.35.
`Cc1ccc(Cl)c(Nc2ccccc2C(=O)O)c1Cl` [MECLOFENAMATE SODIUM]: in data set [4], the IC50 is 5.64 µM.
Take `Cc1nc(-c2ccccc2)sc1-c1ccnn1-c1ccc(S(=O)(=O)/N=C/N(C)C)cc1`: the IC50 was 7.68 µM in data set [4] and 8.7 µM in data set [8]. Besides, the values for the inhibition in vivo at 50 mg/kg in the data set on Rattus norvegicus [5] and with Rattus norvegicus [6] were 51.6% and 53.2%, respectively. For the same molecule, the UI in the data set on Rattus norvegicus [7] is listed as 2.93.
For the molecule `Cc1nc(-c2ccccc2)sc1-c1cc(C(F)(F)F)nn1-c1ccc(S(N)(=O)=O)cc1`, the 50% inhibitory concentration (IC50) came out at 5.41 µM in data set [4] and 6.3 µM in data set [8]. For the same molecule, the values for the inhibition in vivo at 50 mg/kg with Rattus norvegicus [5] and in the data set with Rattus norvegicus [6] were 57.8% and 53.2%, respectively. Also, the UI with Rattus norvegicus [7] is on record as 2.67.
In the same order, the values of `C/C(=N\Nc1ccc(S(N)(=O)=O)cc1)c1sc(-c2ccccc2)nc1C` are 8.6 µM, 9.8 µM, 37.1%, 33.9% and 2.65.
`COc1ccc(/C=C/C(=O)c2sc(-c3ccccc3)nc2C)cc1`: the figures for the IC50 in data set [4] and in data set [8] were 7.4 µM and 8.6 µM, respectively. For the same molecule, the inhibition in vivo at 50 mg/kg in the data set on Rattus norvegicus [5] was found to be 46.9%; in the data set on Rattus norvegicus [6] it was 43.8%. The UI in the data set with Rattus norvegicus [7] is reported as 4.08.
